Measured values from different studies.
Compare with care: the assays were run in different laboratories.
RAF1: RAF proto-oncogene serine/threonine-protein kinase (RAF1, Homo sapiens, UniProt P04049)
RAF1 Y340D/Y341D: RAF proto-oncogene serine/threonine-protein kinase (RAF1, Homo sapiens, UniProt P04049, Y340D/Y341D)

For `O=C(Nc1cnn(-c2csc(C(=O)NC3COC3)c2)c1)Nc1ccccc1Cl`, the remaining activity was 87% (RAF1; enzyme activity, inhibitor; 5 µM).
With `Cc1ccc(C(=O)Nc2ccc(CN3CCN(C)CC3)c(C(F)(F)F)c2)cc1C#Cc1cnc2cccnn12` the remaining activity was 61% (RAF1; enzyme activity, inhibitor; 23.5 nM).
`COc1cc(-c2cc(-c3ccc(N4CCNCC4)cc3)cnc2N)cc(OC)c1OC` has an inhibition of 2% (RAF1; enzyme activity, inhibitor; 0.1 µM).
`CNC(=O)Nc1ccc2c(c1)CC[C@@]21OC(=O)N(CC(=O)N(Cc2ccc(F)cc2)[C@@H](C)C(F)(F)F)C1=O` has a remaining binding of 100% (RAF1; cell-free assay, competition with immobilised ligand; 1 µM).
The inhibition of `COc1cc2ncnc(Nc3ccc(Oc4ccccc4)cc3C)c2cc1OC` is reported as 27% (RAF1 Y340D/Y341D; enzyme activity, inhibitor; 1 µM).
With `CN(C)C1CCN(CC#Cc2nn(C3CCCC3)c3nc(NCc4ccccc4)ncc23)C1` (stereo not shown) the inhibition was 3% (RAF1 Y340D/Y341D; enzyme activity, inhibitor, FRET; 10 µM).
With `CNCc1ccc(-c2cc(-c3nc(-c4ccc(S(=O)(=O)C(C)C)cc4)cnc3N)on2)cc1` the inhibition was 10% (RAF1; enzyme activity, inhibitor; 2 µM).
The remaining signal of `C[C@@H]1CCN(C(=O)CC#N)C[C@@H]1N(C)c1ncnc2[nH]ccc12` is reported as 95.5% (RAF1; cell-free assay, inhibitor; 0.5 µM).
The remaining binding of `Cc1cc(-n2nc(Cc3cc(F)cc(C(F)(F)F)c3)nc2C)ccc1C(N)=O` is reported as 87% (RAF1; cell-free assay, competition with immobilised ligand; 1 µM).
For `CCOc1cc(-c2nncn2C)ccc1Nc1ncc2cc(C)nc(NCC(C)(C)C)c2n1`, the inhibition was no more than 15% (RAF1 Y340D/Y341D; cell-free assay, TR-FRET; 1 µM).
With `CCN(CC)CCNC(=O)c1c(C)[nH]c(/C=C2\C(=O)Nc3ccc(F)cc32)c1C` the remaining activity was 95% (RAF1; enzyme activity, inhibitor; 1 µM).
The inhibition of `Cc1ccc(Nc2nccc(N(C)c3ccc4c(C)n(C)nc4c3)n2)cc1S(N)(=O)=O` is reported as 77% (RAF1; enzyme activity, inhibitor; 0.3 µM).
`Nc1c(C(=O)NCc2ccc(C(=O)NCCCC3CCCCC3)cc2)cnn1-c1ccccc1` has a remaining binding of 100% (RAF1; cell-free assay, competition with immobilised ligand; 0.1 µM).
With `O=C1NC(=O)c2cc(Nc3ccc(F)cc3)c(Nc3ccc(F)cc3)cc21` the remaining signal was 81.9% (RAF1; cell-free assay; 0.5 µM).
`Cc1cc(NC(=O)c2cccc3cc(-c4cccc5[nH]nc(N)c45)ccc23)ccc1F` gave an activity vs control of 97% (RAF1; enzyme activity, inhibitor; 0.1 µM).
`CCOCCn1cc(C(=O)Nc2ccc(-n3nc(-c4cccnc4)cc3C(F)(F)F)cn2)ccc1=O` gave a remaining binding of 100% (RAF1; cell-free assay, competition with immobilised ligand; 1 µM).
With `CC(C)(C)c1nc2c(s1)c1nc(N)ncc1c1ccc(NS(=O)(=O)c3c(F)cccc3F)c(F)c12` the remaining activity was 9% (RAF1 Y340D/Y341D; enzyme activity, inhibitor, radiometric; 1 µM).
`CC(C)(O)[C@H]1CC[C@H](Nc2ccc3ncc(-c4cccc(C(F)(F)F)c4)n3n2)CC1` has a remaining activity of 91.6% (RAF1; enzyme activity, inhibitor; 1 µM).
`CCOC(=O)c1cc2cc(-c3cc(C(=O)NCc4ccc(C(=O)O)cc4)nn3C)ccc2[nH]1` gave a remaining binding of 100% (RAF1; cell-free assay, competition with immobilised ligand; 0.1 µM).
The remaining signal of `N#CCCc1ccc2c(c1)-c1[nH]c3ccc([N+](=O)[O-])cc3c1CC(=O)N2` is reported as 104% (RAF1; cell-free assay; 0.5 µM).
For `Nc1cnc(N2CCc3cc(S(=O)(=O)Nc4c(F)cc(Cl)cc4F)cc(N4CCCC4=O)c32)nc1`, the remaining binding was 79% (RAF1; cell-free assay, competition with immobilised ligand; 1 µM).
For `Cc1[nH]c(/C=C2\C(=O)Nc3ccc(F)cc32)c(C)c1C(=O)N[C@H]1CCN(C(=O)N(C)C)C1`, the remaining activity was 100% (RAF1; enzyme activity, inhibitor; 1 µM).
For `Cc1ccc(C(=O)NCc2ccsc2)cc1C#Cc1cn(C(C)C)c2ncnc(N)c12`, the activity vs control was 15% (RAF1; enzyme activity, inhibitor; 1 µM).
`CCCOc1ccc(OC)c(F)c1C(=O)c1ccc(C(=O)N[C@@H]2CNC[C@H]2NC(=O)c2ccc3[nH]ncc3c2)cc1` has a remaining activity of 109% (RAF1; enzyme activity, inhibitor; 10 µM).
`CC(C)c1ccc(NC(=O)c2cccs2)c(-c2nc3ccccc3[nH]c2=O)c1` gave an activity vs control of 96% (RAF1; enzyme activity, inhibitor; 1 µM).
For `C[C@H](NC(=O)c1cnc2n1[C@](C)(Cc1ccc(C#N)cc1)C(=O)N2c1cc(Cl)c(F)c(Cl)c1)C(=O)NC1(c2ccccn2)CC1`, the remaining binding was 100% (RAF1; cell-free assay, competition with immobilised ligand; 1 µM).
With `CS(=O)(=O)Nc1cccc(-c2csc(NC(=O)CSc3nc4nccnc4c(=O)n3CCc3ccccc3)n2)c1` the inhibition was -1% (RAF1 Y340D/Y341D; enzyme activity, inhibitor; 10 µM).
The remaining signal of `C[S+]([O-])c1ccc(-c2nc(-c3ccncc3)c(-c3ccc(F)cc3)[nH]2)cc1` (stereo not shown) is reported as 41.1% (RAF1; cell-free assay; 0.5 µM).
With `CC(=O)N1CCC(c2ccc(C(=O)NC(=N)N)cc2C(F)(F)F)CC1` the remaining binding was 100% (RAF1; cell-free assay, competition with immobilised ligand; 1 µM).
`Cc1sc(C(=O)NC2COC2)cc1-n1cc(NC(=O)Nc2c(F)cccc2Cl)cn1` gave a remaining activity of 92.6% (RAF1; enzyme activity, inhibitor; 10 µM).
`CCN(CC)c1ccc(C2=NNC(=O)CC2C)cc1[N+](=O)[O-]` (stereo not shown) gave a remaining activity of 90% (RAF1; enzyme activity, inhibitor; 10 µM).
